Measurements: ChEMBL document CHEMBL4477254, “Synthesis and biological evaluation of some novel triazole hybrids of curcumin mimics and their selective anticancer activity against breast and prostate cancer cell lines” (Bioorg Med Chem Lett, 2016)

Test system: MDA-MB-231
Assay: Potency index, ratio of curcumin IC50 to compound IC50 in human MDA-MB-231 cells
Type: functional
Details: not given
Summary of the method: (§1)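 IC50 came from an MTT viability assay after 24 h compound exposure, with curcumin run as the standard. Values are mean ± SE of three independent experiments. The index is the curcumin IC50 divided by the compound IC50 in the same cell line.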

SMILES	Ratio IC50
COc1ccc(/C=C2\CN(Cc3cn(Cc4ccc(F)cc4)nn3)C/C(=C\c3ccc(OC)cc3)C2=O)cc1	<=8.3
Cc1ccc(/C=C2\CN(Cc3cn(Cc4ccccc4Cl)nn3)C/C(=C\c3ccc(C)cc3)C2=O)cc1	<=8.3
Cc1ccc(/C=C2\CN(Cc3cn(Cc4cccc(Cl)c4)nn3)C/C(=C\c3ccc(C)cc3)C2=O)cc1	<=8.3
O=C1/C(=C/c2ccccc2F)CN(Cc2cn(Cc3cccc(Cl)c3)nn2)C/C1=C\c1ccccc1F	<=8.3
COc1ccc(/C=C2\CN(C(=S)SCc3cn(Cc4cccc(Cl)c4)nn3)C/C(=C\c3ccc(OC)cc3)C2=O)cc1	<=8.3
Cc1ccc(/C=C2\CN(Cc3cn(Cc4ccc(F)cc4)nn3)C/C(=C\c3ccc(C)cc3)C2=O)cc1	<=8.3
O=C1/C(=C/c2ccccc2F)CN(Cc2cn(Cc3ccccc3Cl)nn2)C/C1=C\c1ccccc1F	<=8.3

Test system: MDA-MB-231
Assay: Cytotoxicity against human MDA-MB-231 cells assessed as decrease in cell viability after 24 hrs by MTT assay
Type: functional, cell-based
Details: MDA-MB-231, 24 h
Summary of the method: (§2)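 Cell viability by MTT after 24 h compound exposure; curcumin as standard. IC50 in µM from three independent experiments, expressed as mean ± SE.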

SMILES	IC50 [µM]
COc1ccc(/C=C2\CN(Cc3cn(Cc4ccc(F)cc4)nn3)C/C(=C\c3ccc(OC)cc3)C2=O)cc1	70.7
Cc1ccc(/C=C2\CN(Cc3cn(Cc4ccccc4Cl)nn3)C/C(=C\c3ccc(C)cc3)C2=O)cc1	29
Cc1ccc(/C=C2\CN(Cc3cn(Cc4cccc(Cl)c4)nn3)C/C(=C\c3ccc(C)cc3)C2=O)cc1	9
O=C1/C(=C/c2ccccc2F)CN(Cc2cn(Cc3cccc(Cl)c3)nn2)C/C1=C\c1ccccc1F	12
COc1ccc(/C=C2\CN(C(=S)SCc3cn(Cc4cccc(Cl)c4)nn3)C/C(=C\c3ccc(OC)cc3)C2=O)cc1	32
Cc1ccc(/C=C2\CN(Cc3cn(Cc4ccc(F)cc4)nn3)C/C(=C\c3ccc(C)cc3)C2=O)cc1	26.8
O=C1/C(=C/c2ccccc2F)CN(Cc2cn(Cc3ccccc3Cl)nn2)C/C1=C\c1ccccc1F	16.5

Test system: PC-3
Assay: Cytotoxicity against human PC3 cells assessed as decrease in cell viability after 24 hrs by MTT assay
Type: functional, cell-based
Details: PC-3, 24 h
Summary of the method: as §2

SMILES	IC50 [µM]
COc1ccc(/C=C2\CN(Cc3cn(Cc4ccc(F)cc4)nn3)C/C(=C\c3ccc(OC)cc3)C2=O)cc1	67.5
Cc1ccc(/C=C2\CN(Cc3cn(Cc4ccccc4Cl)nn3)C/C(=C\c3ccc(C)cc3)C2=O)cc1	8.9
Cc1ccc(/C=C2\CN(Cc3cn(Cc4cccc(Cl)c4)nn3)C/C(=C\c3ccc(C)cc3)C2=O)cc1	29.3
O=C1/C(=C/c2ccccc2F)CN(Cc2cn(Cc3cccc(Cl)c3)nn2)C/C1=C\c1ccccc1F	6.8
COc1ccc(/C=C2\CN(C(=S)SCc3cn(Cc4cccc(Cl)c4)nn3)C/C(=C\c3ccc(OC)cc3)C2=O)cc1	> 80
Cc1ccc(/C=C2\CN(Cc3cn(Cc4ccc(F)cc4)nn3)C/C(=C\c3ccc(C)cc3)C2=O)cc1	65.6
O=C1/C(=C/c2ccccc2F)CN(Cc2cn(Cc3ccccc3Cl)nn2)C/C1=C\c1ccccc1F	7.1

Test system: HEK293
Assay: Cytotoxicity against human HEK293 cells assessed as decrease in cell viability after 24 hrs by MTT assay
Type: cell-based
Details: HEK293, 24 h
Summary of the method: as §2

SMILES	IC50 [µM]
Cc1ccc(/C=C2\CN(Cc3cn(Cc4ccccc4Cl)nn3)C/C(=C\c3ccc(C)cc3)C2=O)cc1	91.5
Cc1ccc(/C=C2\CN(Cc3cn(Cc4cccc(Cl)c4)nn3)C/C(=C\c3ccc(C)cc3)C2=O)cc1	73.5
O=C1/C(=C/c2ccccc2F)CN(Cc2cn(Cc3cccc(Cl)c3)nn2)C/C1=C\c1ccccc1F	33.1
COc1ccc(/C=C2\CN(C(=S)SCc3cn(Cc4cccc(Cl)c4)nn3)C/C(=C\c3ccc(OC)cc3)C2=O)cc1	> 100
O=C1/C(=C/c2ccccc2F)CN(Cc2cn(Cc3ccccc3Cl)nn2)C/C1=C\c1ccccc1F	33.2

Test system: DU-145
Assay: Potency index, ratio of curcumin IC50 to compound IC50 in human DU145 cells
Type: functional
Details: not given
Summary of the method: as §1

SMILES	Ratio IC50
Cc1ccc(/C=C2\CN(Cc3cn(Cc4ccccc4Cl)nn3)C/C(=C\c3ccc(C)cc3)C2=O)cc1	≤ 9.5
Cc1ccc(/C=C2\CN(Cc3cn(Cc4cccc(Cl)c4)nn3)C/C(=C\c3ccc(C)cc3)C2=O)cc1	≤ 9.5
O=C1/C(=C/c2ccccc2F)CN(Cc2cn(Cc3cccc(Cl)c3)nn2)C/C1=C\c1ccccc1F	≤ 9.5
O=C1/C(=C/c2ccccc2F)CN(Cc2cn(Cc3ccccc3Cl)nn2)C/C1=C\c1ccccc1F	≤ 9.5

Test system: 4T1
Assay: Potency index, ratio of curcumin IC50 to compound IC50 in mouse 4T1 cells
Type: functional
Details: not given
Summary of the method: as §1

SMILES	Ratio IC50
COc1ccc(/C=C2\CN(Cc3cn(Cc4ccc(F)cc4)nn3)C/C(=C\c3ccc(OC)cc3)C2=O)cc1	<=9.3
Cc1ccc(/C=C2\CN(Cc3cn(Cc4ccccc4Cl)nn3)C/C(=C\c3ccc(C)cc3)C2=O)cc1	<=9.3
Cc1ccc(/C=C2\CN(Cc3cn(Cc4cccc(Cl)c4)nn3)C/C(=C\c3ccc(C)cc3)C2=O)cc1	<=9.3
O=C1/C(=C/c2ccccc2F)CN(Cc2cn(Cc3cccc(Cl)c3)nn2)C/C1=C\c1ccccc1F	<=9.3
O=C1/C(=C/c2ccccc2F)CN(Cc2cn(Cc3ccccc3Cl)nn2)C/C1=C\c1ccccc1F	<=9.3

Test system: PC-3
Assay: Potency index, ratio of curcumin IC50 to compound IC50 in human PC3 cells
Type: functional
Details: not given
Summary of the method: as §1

SMILES	Ratio IC50
Cc1ccc(/C=C2\CN(Cc3cn(Cc4ccccc4Cl)nn3)C/C(=C\c3ccc(C)cc3)C2=O)cc1	<=5.7
Cc1ccc(/C=C2\CN(Cc3cn(Cc4cccc(Cl)c4)nn3)C/C(=C\c3ccc(C)cc3)C2=O)cc1	<=5.7
O=C1/C(=C/c2ccccc2F)CN(Cc2cn(Cc3cccc(Cl)c3)nn2)C/C1=C\c1ccccc1F	<=5.7
O=C1/C(=C/c2ccccc2F)CN(Cc2cn(Cc3ccccc3Cl)nn2)C/C1=C\c1ccccc1F	<=5.7

Test system: DU-145
Assay: Cytotoxicity against human DU145 cells assessed as decrease in cell viability after 24 hrs by MTT assay
Type: functional, cell-based
Details: DU-145, 24 h
Summary of the method: as §2

SMILES	IC50 [µM]
COc1ccc(/C=C2\CN(Cc3cn(Cc4ccc(F)cc4)nn3)C/C(=C\c3ccc(OC)cc3)C2=O)cc1	59.4
Cc1ccc(/C=C2\CN(Cc3cn(Cc4ccccc4Cl)nn3)C/C(=C\c3ccc(C)cc3)C2=O)cc1	10.5
Cc1ccc(/C=C2\CN(Cc3cn(Cc4cccc(Cl)c4)nn3)C/C(=C\c3ccc(C)cc3)C2=O)cc1	33.1
O=C1/C(=C/c2ccccc2F)CN(Cc2cn(Cc3cccc(Cl)c3)nn2)C/C1=C\c1ccccc1F	4.3
COc1ccc(/C=C2\CN(C(=S)SCc3cn(Cc4cccc(Cl)c4)nn3)C/C(=C\c3ccc(OC)cc3)C2=O)cc1	> 80
Cc1ccc(/C=C2\CN(Cc3cn(Cc4ccc(F)cc4)nn3)C/C(=C\c3ccc(C)cc3)C2=O)cc1	49.7
O=C1/C(=C/c2ccccc2F)CN(Cc2cn(Cc3ccccc3Cl)nn2)C/C1=C\c1ccccc1F	7.5

Test system: MCF7
Assay: Cytotoxicity against human MCF7 cells assessed as decrease in cell viability after 24 hrs by MTT assay
Type: functional, cell-based
Details: MCF7, 24 h
Summary of the method: as §2

SMILES	IC50 [µM]
COc1ccc(/C=C2\CN(Cc3cn(Cc4ccc(F)cc4)nn3)C/C(=C\c3ccc(OC)cc3)C2=O)cc1	> 100
Cc1ccc(/C=C2\CN(Cc3cn(Cc4ccccc4Cl)nn3)C/C(=C\c3ccc(C)cc3)C2=O)cc1	66.7
Cc1ccc(/C=C2\CN(Cc3cn(Cc4cccc(Cl)c4)nn3)C/C(=C\c3ccc(C)cc3)C2=O)cc1	10
O=C1/C(=C/c2ccccc2F)CN(Cc2cn(Cc3cccc(Cl)c3)nn2)C/C1=C\c1ccccc1F	12
COc1ccc(/C=C2\CN(C(=S)SCc3cn(Cc4cccc(Cl)c4)nn3)C/C(=C\c3ccc(OC)cc3)C2=O)cc1	32
Cc1ccc(/C=C2\CN(Cc3cn(Cc4ccc(F)cc4)nn3)C/C(=C\c3ccc(C)cc3)C2=O)cc1	29
O=C1/C(=C/c2ccccc2F)CN(Cc2cn(Cc3ccccc3Cl)nn2)C/C1=C\c1ccccc1F	10

Test system: 4T1
Assay: Cytotoxicity against mouse 4T1 cells assessed as decrease in cell viability after 24 hrs by MTT assay
Type: functional, cell-based
Details: 4T1, 24 h
Summary of the method: as §2

SMILES	IC50 [µM]
COc1ccc(/C=C2\CN(Cc3cn(Cc4ccc(F)cc4)nn3)C/C(=C\c3ccc(OC)cc3)C2=O)cc1	49.3
Cc1ccc(/C=C2\CN(Cc3cn(Cc4ccccc4Cl)nn3)C/C(=C\c3ccc(C)cc3)C2=O)cc1	23.2
Cc1ccc(/C=C2\CN(Cc3cn(Cc4cccc(Cl)c4)nn3)C/C(=C\c3ccc(C)cc3)C2=O)cc1	29.3
O=C1/C(=C/c2ccccc2F)CN(Cc2cn(Cc3cccc(Cl)c3)nn2)C/C1=C\c1ccccc1F	6.1
COc1ccc(/C=C2\CN(C(=S)SCc3cn(Cc4cccc(Cl)c4)nn3)C/C(=C\c3ccc(OC)cc3)C2=O)cc1	69.7
Cc1ccc(/C=C2\CN(Cc3cn(Cc4ccc(F)cc4)nn3)C/C(=C\c3ccc(C)cc3)C2=O)cc1	57.2
O=C1/C(=C/c2ccccc2F)CN(Cc2cn(Cc3ccccc3Cl)nn2)C/C1=C\c1ccccc1F	5.3
